Laboratory results taken from ChEMBL document CHEMBL1143077, “Synthesis of 2-[3-(7-Chloro-quinolin-4-ylamino)-alkyl]-1-(substituted phenyl)-2,3,4,9-tetrahydro-1H-beta-carbolines as a new class of antimalarial agents” (2008).
Values after ≈ are worked out from the molar mass of the structure shown.

Test system: Plasmodium falciparum
Assay: Antimalarial activity against chloroquine-sensitive Plasmodium falciparum NF54 after 36-40 hrs
Format: functional
In short: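 Rieckmann microassay: NF-54 kept in RPMI-1640 with 25 mM HEPES, 1% D-glucose, 0.23% sodium bicarbonate, 10% heat-inactivated human serum. Ring stage obtained by 5% D-sorbitol synchronization; ~1% parasitemia, 3% haematocrit. Compound 0.25–50 µg/ml, duplicate wells, 37 °C in candle jar. Giemsa smears scored microscopically; MIC taken as lowest concentration blocking full maturation to schizonts.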

MIC	Compound
0.22 µM (≈ 0.125 µg/mL)	COC(=O)[C@H]1Cc2c([nH]c3ccccc23)[C@H](c2ccc(C(C)C)cc2)N1CCCNc1ccnc2cc(Cl)ccc12
17.5 µM (≈ 10 µg/mL)	COC(=O)[C@H]1Cc2c([nH]c3ccccc23)[C@H](c2ccc(SC)cc2)N1CCCNc1ccnc2cc(Cl)ccc12
0.22 µM (≈ 0.125 µg/mL)	COC(=O)[C@@H]1Cc2c([nH]c3ccccc23)[C@H](c2ccc(C(C)C)cc2)N1CCCNc1ccnc2cc(Cl)ccc12
18.1 µM (≈ 10 µg/mL)	COC(=O)[C@@H]1Cc2c([nH]c3ccccc23)[C@@H](c2ccc(C(C)C)cc2)N1CCNc1ccnc2cc(Cl)ccc12
18.1 µM (≈ 10 µg/mL)	COC(=O)[C@@H]1Cc2c([nH]c3ccccc23)[C@H](c2ccc(C(C)C)cc2)N1CCNc1ccnc2cc(Cl)ccc12
0.05 µM (≈ 0.0284 µg/mL)	COC(=O)[C@@H]1Cc2c([nH]c3ccccc23)[C@@H](c2ccc(C(C)C)cc2)N1CCCNc1ccnc2cc(Cl)ccc12
1.79 µM (≈ 1 µg/mL)	COC(=O)[C@H]1Cc2c([nH]c3ccccc23)[C@H](c2ccc(Cl)cc2)N1CCCNc1ccnc2cc(Cl)ccc12
0.06 µM (≈ 0.0323 µg/mL)	COC(=O)[C@@H]1Cc2c([nH]c3ccccc23)[C@@H](c2ccc(C)cc2)N1CCCNc1ccnc2cc(Cl)ccc12
0.22 µM (≈ 0.125 µg/mL)	COC(=O)[C@H]1Cc2c([nH]c3ccccc23)[C@@H](c2ccc(C(C)C)cc2)N1CCCNc1ccnc2cc(Cl)ccc12
3.61 µM (≈ 2 µg/mL)	COC(=O)[C@@H]1Cc2c([nH]c3ccccc23)[C@H](c2ccc(OC)cc2)N1CCCNc1ccnc2cc(Cl)ccc12
0.11 µM (≈ 0.0608 µg/mL)	CCc1ccc([C@@H]2c3[nH]c4ccccc4c3C[C@H](C(=O)OC)N2CCCNc2ccnc3cc(Cl)ccc23)cc1
19.1 µM (≈ 10 µg/mL)	COC(=O)[C@H]1Cc2c([nH]c3ccccc23)[C@H](c2ccc(C)cc2)N1CCNc1ccnc2cc(Cl)ccc12
3.61 µM (≈ 2 µg/mL)	COC(=O)[C@H]1Cc2c([nH]c3ccccc23)[C@@H](c2ccc(OC)cc2)N1CCCNc1ccnc2cc(Cl)ccc12
18.1 µM (≈ 10 µg/mL)	COC(=O)[C@H]1Cc2c([nH]c3ccccc23)[C@@H](c2ccc(C(C)C)cc2)N1CCNc1ccnc2cc(Cl)ccc12
3.58 µM (≈ 2 µg/mL)	COC(=O)[C@@H]1Cc2c([nH]c3ccccc23)[C@H](c2ccc(Cl)cc2)N1CCCNc1ccnc2cc(Cl)ccc12
16.3 µM (≈ 10 µg/mL)	COC(=O)[C@@H]1Cc2c([nH]c3ccccc23)[C@H](c2cc(OC)c(OC)c(OC)c2)N1CCCNc1ccnc2cc(Cl)ccc12
16.3 µM (≈ 10 µg/mL)	COC(=O)[C@H]1Cc2c([nH]c3ccccc23)[C@H](c2cc(OC)c(OC)c(OC)c2)N1CCCNc1ccnc2cc(Cl)ccc12
3.61 µM (≈ 2 µg/mL)	COC(=O)[C@@H]1Cc2c([nH]c3ccccc23)[C@@H](c2ccc(OC)cc2)N1CCCNc1ccnc2cc(Cl)ccc12
0.46 µM (≈ 0.248 µg/mL)	COC(=O)[C@H]1Cc2c([nH]c3ccccc23)[C@H](c2ccc(C)cc2)N1CCCNc1ccnc2cc(Cl)ccc12
18.1 µM (≈ 10 µg/mL)	COC(=O)[C@H]1Cc2c([nH]c3ccccc23)[C@H](c2ccc(OC)cc2)N1CCCNc1ccnc2cc(Cl)ccc12
16.6 µM (≈ 10 µg/mL)	COC(=O)[C@H]1Cc2c([nH]c3ccccc23)[C@H](c2ccc(Br)cc2)N1CCCNc1ccnc2cc(Cl)ccc12
17.5 µM (≈ 10 µg/mL)	COC(=O)[C@@H]1Cc2c([nH]c3ccccc23)[C@H](c2ccc(SC)cc2)N1CCCNc1ccnc2cc(Cl)ccc12
18.1 µM (≈ 10 µg/mL)	COC(=O)[C@H]1Cc2c([nH]c3ccccc23)[C@H](c2ccc(C(C)C)cc2)N1CCNc1ccnc2cc(Cl)ccc12
0.391 µM (≈ 0.125 µg/mL)	CCN(CC)CCCC(C)Nc1ccnc2cc(Cl)ccc12 (centres undefined) [CHLOROQUINE]
